Two compounds from ChEMBL document CHEMBL4145497, “Discovery of 2-aminothiazolyl berberine derivatives as effectively antibacterial agents toward clinically drug-resistant Gram-negative Acinetobacter baumanii” (Eur J Med Chem, 2018) can be followed below.

Values after ≈ are worked out from the molar mass of the structure shown. Active and inactive are the calls of the source. The rule behind the calls is not given here.

Data set [1] deals with Pseudomonas aeruginosa. Briefly: Antibacterial activity against drug-resistant Pseudomonas aeruginosa after 18 to 24 hrs by CLSI two fold serial dilution method. It is filed as functional.
The test system of a further data set is Klebsiella pneumoniae. Briefly: Antibacterial activity against drug-resistant Klebsiella pneumoniae after 18 to 24 hrs by CLSI two fold serial dilution method. It is filed as functional.
A further data set relates to Micrococcus luteus. The data set is described as follows: Antibacterial activity against Micrococcus luteus ATCC 4698 after 18 to 24 hrs by CLSI two fold serial dilution method. It is filed as functional.
For data set [2], the system named is Escherichia coli. The data set is described as follows: Antibacterial activity against drug-resistant Escherichia coli after 18 to 24 hrs by CLSI two fold serial dilution method. It is filed as functional.
In data set [3] the test system is Staphylococcus aureus. Briefly: Antibacterial activity against methicillin-resistant Staphylococcus aureus N315 after 18 to 24 hrs by CLSI two fold serial dilution method. It is filed as functional.
Data set [4] has as its system Acinetobacter baumannii. The data set is described as follows: Antibacterial activity against drug-resistant Acinetobacter baumannii after 18 to 24 hrs by CLSI two fold serial dilution method. It is filed as functional.
Data set [5] concerns Candida albicans. Briefly: Antifungal activity against drug-resistant Candida albicans by CLSI two fold serial dilution method. It is filed as functional.
Data set [6] has as its system Escherichia coli. Briefly: Antibacterial activity against Escherichia coli DH52 after 18 to 24 hrs by CLSI two fold serial dilution method. It is filed as functional.
Data set [7] has as its system Candida albicans. Briefly: Antifungal activity against Candida albicans ATCC 76615 by CLSI two fold serial dilution method. It is filed as functional.
The next data set deals with Enterococcus faecalis. The data set is described as follows: Antibacterial activity against drug-resistant Enterococcus faecalis after 18 to 24 hrs by CLSI two fold serial dilution method. It is filed as functional.
Another data set has as its system Bacillus subtilis. The data set is described as follows: Antibacterial activity against Bacillus subtilis ATCC 21216 after 18 to 24 hrs by CLSI two fold serial dilution method. It is filed as functional.
Data set [8] has as its system Escherichia coli. The data set is described as follows: Potency index, ratio of norfloxacin MIC to compound MIC for antibacterial activity against Escherichia coli DH52. It is filed as functional.
Another data set relates to Saccharomyces cerevisiae. Briefly: Antifungal activity against Saccharomyces cerevisiae ATCC 9763 by CLSI two fold serial dilution method. It is filed as functional.
The next data set has as its system Cyberlindnera jadinii. Briefly: Antifungal activity against Candida utilis ATCC 9950 by CLSI two fold serial dilution method. It is filed as functional. To be noted: Williopsis jadinii.
For another data set, the system named is Pichia norvegensis. Briefly: Antifungal activity against Candida mycoderma ATCC 96918 by CLSI two fold serial dilution method. It is filed as functional.
Data set [9] deals with Pseudomonas aeruginosa. The data set is described as follows: Antibacterial activity against Pseudomonas aeruginosa ATCC 27853 after 18 to 24 hrs by CLSI two fold serial dilution method. It is filed as functional.
A further data set has as its system Candida parapsilosis. Briefly: Antifungal activity against Candida parapsilosis ATCC 22019 by CLSI two fold serial dilution method. To be noted: Lodderomyces parapsilosis. It is filed as functional.
The test system of another data set is Aspergillus fumigatus. The data set is described as follows: Antifungal activity against drug-resistant Aspergillus fumigatus by CLSI two fold serial dilution method. It is filed as functional.
In data set [10] the test system is Staphylococcus aureus. Briefly: Antibacterial activity against Staphylococcus aureus ATCC 25923 after 18 to 24 hrs by CLSI two fold serial dilution method. It is filed as functional.
The subject of another data set is Aspergillus flavus. The data set is described as follows: Antifungal activity against Aspergillus flavus ATCC 204304 by CLSI two fold serial dilution method. It is filed as functional.
A further data set deals with Candida tropicalis. Briefly: Antifungal activity against drug-resistant Candida tropicalis by CLSI two fold serial dilution method. It is filed as functional.
The subject of data set [11] is Acinetobacter baumannii. Briefly: Bactericidal activity against drug-resistant Acinetobacter baumannii assessed as reduction in number of viable bacterial load at 8 nmol/ml with in 2 hrs by time kill assay. It is filed as functional.
Data set [12] is described as follows: Aqueous solubility of the compound in phosphate buffer at pH 7.4 after 3 hrs by UV detection assay. It is filed as physicochemical. The procedure, abridged: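 Water solubility measured at physiological pH, with berberine as the control.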
Data set [13] concerns Acinetobacter baumannii. The data set is described as follows: Induction of membrane permeabilization in drug-resistant Acinetobacter baumannii at 0.024 umol/ml incubated for 1 hr measured up to 120 mins by propidium iodide staining-based fluorescence spectra analysis. It is filed as functional, organism-based.
Data set [14] is described as follows: Cytotoxicity against human LO2 cells assessed as cell viability at 1.5625 to 100 ug/ml after 48 hrs by MTT assay relative to control. The conditions noted are these: read-out: Activity. It is filed as cell-based, L02. The gist of the method:
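Human hepatocyte LO2 cells exposed to compound across a concentration range for 48 h; viability read by colorimetric MTT assay; standard deviation from three independent experiments.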

For data set [15], the system named is Acinetobacter baumannii. The data set is described as follows: Antibacterial activity against drug-resistant Acinetobacter baumannii at 0.7 ug/ml measured 12 hrs post 10 serial passages. It is filed as functional, organism-based.

`CCCCCCOc1c(OC)cc(/C=N/NC(N)=S)c2c1CN1CCc3cc4c(cc3C1C2)OCO4` (configuration not stated): the MIC is 60 µM (≈ 30.6 µg/mL) in the data set with Pseudomonas aeruginosa [1]; 130 µM (≈ 66.4 µg/mL) against Klebsiella pneumoniae; 250 µM (≈ 128 µg/mL) against Micrococcus luteus; 30 µM (≈ 15.3 µg/mL) with Escherichia coli [2]; 130 µM (≈ 66.4 µg/mL) against Staphylococcus aureus [3]; 60 µM (≈ 30.6 µg/mL) against Acinetobacter baumannii [4]. For the same compound, the MIC against Candida albicans [5] turned out to be 60 µM (≈ 30.6 µg/mL); with Escherichia coli [6], 30 µM (≈ 15.3 µg/mL); in the data set on Candida albicans [7] it was 60 µM (≈ 30.6 µg/mL); with Enterococcus faecalis it was 30 µM (≈ 15.3 µg/mL); in the data set with Bacillus subtilis, 130 µM (≈ 66.4 µg/mL); with Saccharomyces cerevisiae, 500 µM (≈ 255 µg/mL). Also, the MIC with Cyberlindnera jadinii is 250 µM (≈ 128 µg/mL); with Pichia norvegensis, 250 µM (≈ 128 µg/mL); in the data set with Pseudomonas aeruginosa [9], 60 µM (≈ 30.6 µg/mL); against Candida parapsilosis, 60 µM (≈ 30.6 µg/mL); in the data set on Aspergillus fumigatus, 130 µM (≈ 66.4 µg/mL); in the data set on Staphylococcus aureus [10], 130 µM (≈ 66.4 µg/mL). Moreover, the results for the minimal inhibitory concentration (MIC) against Aspergillus flavus and against Candida tropicalis were 250 µM (≈ 128 µg/mL) and 60 µM (≈ 30.6 µg/mL), respectively. For the same compound, the Ratio with Escherichia coli [8] is reported as 53.
In the case of `COc1cc(/C=N/Nc2nccs2)c2c(c1OCc1ccc(Cl)cc1Cl)CN1CCc3cc4c(cc3C1C2)OCO4` (configuration not stated), the MIC against Micrococcus luteus turned out to be 110 µM (≈ 67 µg/mL); in the data set on Escherichia coli [6] it was 840 µM (≈ 512 µg/mL); against Candida albicans [7], 420 µM (≈ 256 µg/mL); in the data set with Bacillus subtilis, 210 µM (≈ 128 µg/mL); against Saccharomyces cerevisiae, 840 µM (≈ 512 µg/mL); with Cyberlindnera jadinii it was 210 µM (≈ 128 µg/mL). Also, the MIC in the data set with Pichia norvegensis is 420 µM (≈ 256 µg/mL); against Pseudomonas aeruginosa [9], 210 µM (≈ 128 µg/mL); against Candida parapsilosis, 7 µM (≈ 4.27 µg/mL); with Staphylococcus aureus [10], 110 µM (≈ 67 µg/mL); against Aspergillus flavus it was 420 µM (≈ 256 µg/mL). Also, the Activity in the data set on Acinetobacter baumannii [11] is listed as greater than 3 deltalog10CFU/ml. Also, the solubility at 3 h in data set [12] was determined as 1900 µg/mL (≈ 3.12 mM). Further, the outcome in the data set on Acinetobacter baumannii [13] and in the data set on Acinetobacter baumannii [15] was Active. Further, the viability at 48 h in data set [14] is greater than 80.5%.
